Compounds with a hit are over-represented: about 2.9% of the library has one in this group of screens.
SUMO Mot1 rescue: inhibitors of SUMOylation pathway: yeast Mot1-301 growth rescue | S. cerevisiae Mot1-301 growth rescue, ATP luminescence, 38.5C; percent above DMSO median, 100 means doubled | growth rescue, % at 18.8 µM | 320,000 tested, 1% active;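 active = every valid replicate shows activation above 250% relative to neutral control wells; inactive = the rest, any valid replicate at or below 250%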;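 also: OY570 slx delta 5 strain wells were the positive control but not used for scaling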
PolyA inh: yeast polyadenylation inhibition; 300,000 tested, 0.02% active; S. cerevisiae SKY197-pL101 polyadenylation reporter, beta-gal luminescence; efflux-impaired pdr1/pdr3 knockout yeast; score 100 = 6 SD above DMSO; activity score, % at 12 µM;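 active = lowest replicate activity score at least 50, where 100 means six control SD above control mean; inconclusive = lowest score under 50 but half or more replicates reach 50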;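 also: yeast exposed to compound for 9 h at 30 °C; higher score means more reporter readthrough which indicates perturbed polyadenylation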
NALP1 inh: blocks the NALP1 inflammasome reconstituted in yeast; S. cerevisiae NALP1/ASC/caspase-1 growth, X-gal OD620, 72 h; inhibition, % at 10 µM; 280,000 tested, 0.61% active; AID 2071; in the data active = inhibition mostly above about 24%, no sharp cut-off; inactive = mostly below about 32%
NLRP3 yeast inh: inhibitors of NALP3 inflammasome in yeast. inhibition, % at 10 µM. Yeast reconstituted NLRP3/ASC/caspase-1, beta-gal luminescence, 24 h. 330,000 tested, 0.39% active;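 active = inhibition of 50% or more; inactive = inhibition below 50%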;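 also: plate controls were induced DMSO wells for no effect and uninduced yeast grown without galactose for full effect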
VIM-2 inh: blocks Pseudomonas aeruginosa VIM-2 metallo-beta-lactamase; inhibition, % at 5.6 µM; 290,000 tested, 0.89% active; AID 1527; purified VIM-2, nitrocefin hydrolysis, epi-absorbance fluorescence;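 active = inhibition above the mean of all tested compounds plus 3 SD, cutoff set per screening run, cut at about 7.5% in these data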;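 also: red hydrolysis product quenches plate fluorescence so inhibitors raise well fluorescence; 0% = enzyme with DMSO and 100% = DMSO without enzyme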
IMP-1 inhibitor: inhibitors of Pseudomonas aeruginosa IMP-1 metallo-beta-lactamase; purified IMP-1, nitrocefin hydrolysis, epi-absorbance fluorescence; inhibition, % at 5.6 µM; 290,000 tested, 0.45% active;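 active = inhibition above the mean plus 3 SD of all compounds in the same screening run, cut at about 4.5% in these data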;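 also: 0% = IMP-1 with DMSO and 100% = DMSO wells lacking enzyme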
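Material – recombinant IMP-1 enzyme, purified · Amount – IMP-1 0.2 nM before substrate addition · Medium – HEPES buffer pH 7.1 with ZnSO4 and Brij 35 · Timing – 25 °C, 15 min preincubation, 25 min reaction · Measured by – plate fluorescence quenching by hydrolysis product, ex 480/em 530 nm · Read-out – percent enzyme inhibition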
* = called active by the depositor.

For COC(=O)CN(C(=S)Nc1ccc(F)cc1)C1CC(=O)N(c2ccc(OC)cc2)C1=O (stereo not drawn) the results were SUMO Mot1 rescue -3.1, PolyA inh 0.7, NLRP3 yeast inh -0.1, VIM-2 inh -2.0 and IMP-1 inhibitor -1.4.
CCN1CCN(C(=O)CCc2nnc3ccc(N4CCC5(CC4)OCCO5)nn23)CC1 was read as SUMO Mot1 rescue -10.0, PolyA inh 7.2, NALP1 inh -6.1, NLRP3 yeast inh -3.1, VIM-2 inh -0.6 and IMP-1 inhibitor -4.1.
Screening O=C(N/N=C/c1cc(Br)cs1)c1ccccc1[N+](=O)[O-] returned SUMO Mot1 rescue 20.0, PolyA inh -10.6, NALP1 inh 20.5, NLRP3 yeast inh 1.1, VIM-2 inh -2.4 and IMP-1 inhibitor -3.3.
O=C(COc1cc2oc(=O)c3c(c2cc1Cl)CCC3)NCc1ccccn1 was read as SUMO Mot1 rescue 14.9, PolyA inh 4.1, NALP1 inh 21.5, NLRP3 yeast inh -13.8, VIM-2 inh 10.4* and IMP-1 inhibitor 2.1.
`O=Cc1cnc(N2CCN(c3ccccc3)CC2)s1` gave SUMO Mot1 rescue 19.2, PolyA inh 0.0, NALP1 inh 39.1*, NLRP3 yeast inh 15.0, VIM-2 inh -2.9 and IMP-1 inhibitor -3.0.
`CCOC(=O)COc1ccc2c3c(c(=O)oc2c1)CCCC3` gave SUMO Mot1 rescue -13.4, PolyA inh 12.6, NLRP3 yeast inh 10.8, VIM-2 inh 2.7 and IMP-1 inhibitor -3.3.
Cc1noc(C)c1NC(=O)Nc1ccc2c(c1)C(=O)N([C@H](C)CO)C[C@H](C)[C@@H](CN(C)C(=O)Nc1c(C)noc1C)O2 was read as SUMO Mot1 rescue -1.1 and NLRP3 yeast inh 10.9.
CC(c1n[nH]c(=S)n1-c1ccc(Cl)cc1)N(C)C (stereo not drawn) was read as SUMO Mot1 rescue -4.4, PolyA inh -6.5, NALP1 inh 15.4, NLRP3 yeast inh -3.6, VIM-2 inh 3.0 and IMP-1 inhibitor -3.1.
For O=C(O)c1ccc(NC(=S)NC(=O)c2cncc(Br)c2)cc1 the results were SUMO Mot1 rescue -9.6, PolyA inh -12.0, NALP1 inh -2.6, NLRP3 yeast inh 22.5, VIM-2 inh -3.5 and IMP-1 inhibitor -4.5.
COCCCn1c(-c2ccccc2Cl)n[nH]c1=S was read as SUMO Mot1 rescue 9.3, PolyA inh 13.1, NALP1 inh -3.0, NLRP3 yeast inh -9.4, VIM-2 inh 10.3* and IMP-1 inhibitor -0.5.
For CCOC(=O)C1CCN(C(C(=O)NC2CCCC2)c2ccc(C)cc2)CC1 (stereo not drawn) the results were SUMO Mot1 rescue -8.8, PolyA inh 7.9, NALP1 inh 36.5*, NLRP3 yeast inh 5.4, VIM-2 inh 0.6 and IMP-1 inhibitor -2.8.
For Cc1cc(C(=O)COC(=O)c2ccc(N)c([N+](=O)[O-])c2)c(C)n1Cc1ccc2c(c1)OCO2 the results were SUMO Mot1 rescue 2.5, PolyA inh 6.5, NLRP3 yeast inh -0.4, VIM-2 inh -0.1 and IMP-1 inhibitor -2.5.
For Cc1ncc(CO)c(/C=N/NC(=O)c2ccc(Br)cc2)c1O the results were SUMO Mot1 rescue 0.0, PolyA inh -1.5, NALP1 inh -3.3, NLRP3 yeast inh 10.6, VIM-2 inh -3.7 and IMP-1 inhibitor -2.1.
Screening CCCc1ccc(O)c(N=Cc2cc(Br)cc(OCC)c2O)c1 returned SUMO Mot1 rescue inactive, PolyA inh -8.4, NALP1 inh 2.3, NLRP3 yeast inh 31.6, VIM-2 inh -1.7 and IMP-1 inhibitor 5.5*.
For Cc1ccccc1Nc1cc(C)c2c(O)cccc2n1 the results were SUMO Mot1 rescue -1.6, PolyA inh -1.5, NALP1 inh 56.0*, NLRP3 yeast inh 29.6, VIM-2 inh 0.3 and IMP-1 inhibitor -2.8.
`CCC(C)CCN1C(N(C)C)=NC[C@@H]1C` (stereo partly drawn) gave SUMO Mot1 rescue 317.7* and NLRP3 yeast inh 0.6.
`O=C(CNC1CCCC1)Nc1cc(Cl)ccc1[N+](=O)[O-]` gave SUMO Mot1 rescue 8.6, PolyA inh -8.8, NALP1 inh 44.8*, NLRP3 yeast inh -4.0, VIM-2 inh -1.7 and IMP-1 inhibitor -2.8.
`CSc1nc2nc(-c3cccs3)cc(C(F)(F)F)c2c(=O)[nH]1` gave SUMO Mot1 rescue -9.8, PolyA inh 11.9, NALP1 inh 27.1, NLRP3 yeast inh 4.3, VIM-2 inh 7.6 and IMP-1 inhibitor -1.1.
For Nc1nc2c3ccccc3nc(C3CC3)n2n1 the results were SUMO Mot1 rescue -7.0, PolyA inh -11.3, NALP1 inh 13.7, NLRP3 yeast inh 9.4, VIM-2 inh 8.2* and IMP-1 inhibitor -3.4.
O=C(Nc1ccccc1Cl)C1CCN(S(=O)(=O)c2cccc3nonc23)CC1 was read as SUMO Mot1 rescue 113.4, PolyA inh -9.2, NALP1 inh 37.2*, NLRP3 yeast inh 27.2, VIM-2 inh -1.5 and IMP-1 inhibitor -1.3.
Screening COc1ccc2c(c1)[C@H]1[C@H](CO2)[C@H](c2ccccc2)[C@]2(C)C(=O)Nc3ccccc3C(=O)N12 returned SUMO Mot1 rescue 108.6 and NLRP3 yeast inh 13.8.
For CC(C)CNC(=O)COC(=O)c1cc(S(=O)(=O)N2CCCCC2)ccc1N1CCOCC1 the results were SUMO Mot1 rescue 277.1*, PolyA inh -6.3, NALP1 inh 19.4, NLRP3 yeast inh -3.1, VIM-2 inh 1.4 and IMP-1 inhibitor -0.3.
Screening Cc1ccc(C2=NN(CC(=O)NCCN(C)C)C(=O)CC2)cc1 returned SUMO Mot1 rescue -7.7, PolyA inh -4.7, NALP1 inh 4.7, NLRP3 yeast inh 3.1, VIM-2 inh -0.8 and IMP-1 inhibitor -2.2.
For O=C(O)C1C2C=CC3(O2)C1C(=O)N1c2ccccc2C2OCCC2C13 (stereo not drawn) the results were SUMO Mot1 rescue 86.4, PolyA inh inconclusive, NALP1 inh 2.3, NLRP3 yeast inh 2.8, VIM-2 inh 10.6* and IMP-1 inhibitor 0.8.
Screening CCCCNC(=O)Oc1ccc(C(=O)N2c3ccccc3NC(=O)C2C)cc1 (stereo not drawn) returned SUMO Mot1 rescue 4.0, PolyA inh 5.5, NALP1 inh 18.2, NLRP3 yeast inh 19.3, VIM-2 inh -2.7 and IMP-1 inhibitor -2.1.
Screening Cc1ccn(CC(=O)NC2CC(C)(C)Cc3c2cnn3-c2ccc(F)cc2)n1 (stereo not drawn) returned SUMO Mot1 rescue -4.2, PolyA inh -9.3, NALP1 inh -2.1, NLRP3 yeast inh 8.0, VIM-2 inh -1.7 and IMP-1 inhibitor -1.3.
